The nature of assay [1]: Binding affinity to 5'ATGCGCAT3'/3'TACGCGTA5' (unknown origin).
Assay [2] is described as follows: Binding affinity to 5'ACCCCT3'/3'TGGGGA5' (unknown origin).
Assay [3] is described as follows: Binding affinity to 5'TGGCGA3'/3'ACCGCT5' (unknown origin).
Assay [4] is described as follows: Binding affinity to 5'ACCGGT3'/3'TGGCCA5' (unknown origin).
Assay [5] is described as follows: Binding affinity to 5'ACGGCT3'/3'TGCCGA5'(unknown origin).
A short description of assay [6]: Binding affinity to 5'ACGCCT3'/3'TGCGGA5' (unknown origin).
Assay [7] is described as follows: Binding affinity to 5'TGCGCA3'/3'ACGCGT5' (unknown origin).
Assay [8] can be described thus: Binding affinity to 5'ACCCGT3'/3'TGGGCA5' (unknown origin).
Assay [9] in a line: Binding affinity to Poly(dGdC).Poly(dGdC) (unknown origin). In outline:
(§1)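 Fluorescence titration in 20 mM sodium phosphate pH 7.0 at 20 ± 1 °C. Compound held at 3 × 10^-6 M while polydeoxynucleotide was varied from 0 to 6.32 × 10^-5 M. Ka was obtained by nonlinear curve fitting of the data. The ratio line is the GC-polymer Ka divided by the AT-polymer Ka.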

The nature of assay [10]: Binding affinity to Poly(dAdT).Poly(dAdT) (unknown origin). The method in brief:
as §1

The species named for assay [11] is Bos taurus. As to the kind of experiment: Inhibition of calf thymus topoisomerase 1-mediated pBR322 relaxation at 100 uM after 30 mins by agarose gel electrophoresis. In outline: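 Topoisomerase I and compound were incubated 30 min at 37 °C in topo I buffer with 0.01% BSA. Reactions were stopped with SDS and loading dye, then run on 0.8% agarose in TAE for 35 min at 120 V, stained with ethidium bromide and imaged under UV.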

Assay [12] concerns the target DNA topoisomerase 2-alpha (Homo sapiens) (UniProt P11388). The assay can be described thus: Inhibition of human topoisomerase 2a-mediated kinetoplast decatenation at 100 uM after 30 mins by agarose gel electrophoresis. The method in brief:
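ATP-dependent kDNA decatenation by 1 unit human topo IIα. Incubated 30 min at 37 °C in 50 mM Tris-HCl pH 8, 150 mM NaCl, 10 mM MgCl2, 2 mM ATP and 0.5 mM DTT. Stopped with SDS, run on 0.8% agarose in TAE for 50 min at 120 V, stained with ethidium bromide and imaged under UV.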

The test system of assay [13] is DNA. As to the kind of experiment: Binding affinity to calf thymus DNA at 20 uM by circular dichroism analysis. It is filed as nucleic-acid assay. The conditions noted are these: Bos taurus. The method in brief: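 Circular dichroism spectra of compound with calf thymus DNA in 20 mM Tris-HCl pH 7.5 containing 1% DMSO (v/v). Recorded in a 1 cm quartz cell over 240–300 nm.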
(In general: CD spectra are sensitive to the conformation of chiral molecules.)

Assay [14] concerns DNA. The assay can be described thus: Binding affinity to calf thymus DNA at 20 uM after 1 hr by fluorimetric analysis. Format: nucleic-acid assay. The settings on record: Bos taurus; 10 uM; in the assay text read “at 10 uM” for “at 20 uM”. In outline: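 Fluorescence quenching with increasing calf thymus DNA in 20 mM Tris-HCl pH 7.5 containing 1% DMSO (v/v). Mixtures were stirred for 1 h at 25 °C in the dark before each spectrum was recorded. Kb came from nonlinear fitting of fluorescence intensity against DNA concentration.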

A short description of assay [15]: Cytotoxicity against human LO2 cells by SRB assay. It is filed as cell-based. The settings on record: L02. For orientation: In SRB staining, fixed cells bind dye roughly in proportion to their protein.
Assay [16] deals with P388. As to the kind of experiment: Cytotoxicity against mouse P388 cells by tetrazolium-formazan assay. Format: functional, cell-based.
The subject of assay [17] is A549. The assay can be described thus: Cytotoxicity against human A549 cells by SRB assay. Format: functional, cell-based.
For assay [18], the species on record is Bos taurus. The assay can be described thus: Inhibition of calf thymus topoisomerase 1-mediated pBR322 relaxation at 200 uM after 30 mins by agarose gel electrophoresis. In outline: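 Topoisomerase I and compound incubated 30 min at 37 °C in topoisomerase I buffer with 0.01% BSA. Reactions were stopped with 10% SDS and loading dye. Products were resolved on a 0.8% agarose gel in TAE for 35 min at 120 V, stained with ethidium bromide at room temperature and photographed under UV.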

Assay [19] is described as follows: Selectivity ratio of Ka for Poly(dGdC).Poly(dGdC) (unknwon origin) to Ka for Poly(dAdT).Poly(dAdT) (unknown origin). The method in brief:
as §1

In general, pIC50 refers to the IC50 on a negative log10 scale, so that one unit is a factor of ten. Lower therefore signals a large IC50.

pIC50: −log10 of the molar value. The source made the active and inactive calls. The calls are words filed in the database; no cut-off is given here.

Sequence of DNA topoisomerase 2-alpha (Homo sapiens) (P11388 whole entry): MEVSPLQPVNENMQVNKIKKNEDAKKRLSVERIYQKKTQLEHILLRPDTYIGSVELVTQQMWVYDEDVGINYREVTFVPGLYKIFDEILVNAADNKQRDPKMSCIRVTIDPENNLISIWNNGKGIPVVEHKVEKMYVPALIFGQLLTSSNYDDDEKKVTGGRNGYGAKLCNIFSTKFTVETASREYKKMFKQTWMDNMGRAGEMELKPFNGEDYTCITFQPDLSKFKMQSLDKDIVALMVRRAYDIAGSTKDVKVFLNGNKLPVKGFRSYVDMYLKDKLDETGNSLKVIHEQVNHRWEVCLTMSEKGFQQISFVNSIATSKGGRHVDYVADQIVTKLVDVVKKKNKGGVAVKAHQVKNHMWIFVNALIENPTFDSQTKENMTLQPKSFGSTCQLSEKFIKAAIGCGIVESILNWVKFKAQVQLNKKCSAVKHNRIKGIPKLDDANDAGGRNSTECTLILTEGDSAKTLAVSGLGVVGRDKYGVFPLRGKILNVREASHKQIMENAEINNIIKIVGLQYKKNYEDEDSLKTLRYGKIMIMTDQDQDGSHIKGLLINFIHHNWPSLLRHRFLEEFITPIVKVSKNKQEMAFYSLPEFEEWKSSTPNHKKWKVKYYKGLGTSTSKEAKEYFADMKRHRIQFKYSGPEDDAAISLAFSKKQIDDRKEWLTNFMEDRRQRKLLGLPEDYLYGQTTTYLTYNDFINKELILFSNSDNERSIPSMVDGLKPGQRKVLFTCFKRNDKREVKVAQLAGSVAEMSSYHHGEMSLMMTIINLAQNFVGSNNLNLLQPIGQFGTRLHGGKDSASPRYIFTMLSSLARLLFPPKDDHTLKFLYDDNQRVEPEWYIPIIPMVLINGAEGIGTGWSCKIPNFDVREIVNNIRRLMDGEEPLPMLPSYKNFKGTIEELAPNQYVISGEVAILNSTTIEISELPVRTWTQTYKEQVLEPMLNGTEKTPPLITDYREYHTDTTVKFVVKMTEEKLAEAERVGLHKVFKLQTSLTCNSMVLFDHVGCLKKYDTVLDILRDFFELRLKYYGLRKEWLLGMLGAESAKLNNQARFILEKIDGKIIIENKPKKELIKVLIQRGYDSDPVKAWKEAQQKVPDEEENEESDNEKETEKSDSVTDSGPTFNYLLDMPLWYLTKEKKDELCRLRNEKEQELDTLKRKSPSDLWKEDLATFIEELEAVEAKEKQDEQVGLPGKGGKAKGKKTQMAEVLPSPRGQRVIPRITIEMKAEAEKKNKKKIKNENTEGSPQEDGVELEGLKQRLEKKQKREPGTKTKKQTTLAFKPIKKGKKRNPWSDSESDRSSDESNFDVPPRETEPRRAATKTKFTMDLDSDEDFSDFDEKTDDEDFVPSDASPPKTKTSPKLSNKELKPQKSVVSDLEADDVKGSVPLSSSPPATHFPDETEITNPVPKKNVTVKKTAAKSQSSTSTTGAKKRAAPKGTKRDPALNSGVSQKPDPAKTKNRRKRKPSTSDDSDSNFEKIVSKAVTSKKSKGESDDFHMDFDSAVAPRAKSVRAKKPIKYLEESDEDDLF

Take `CN(C)CCn1c(=O)c2ccc3oc4ccccc4c4ccc(c1=O)c2c34`: the Ka came to 8 ×10⁴ /M in assay [1]; 1.72 ×10⁵ /M in assay [2]; 8.4 ×10⁴ /M in [3]; 1.12 ×10⁵ /M in assay [4]; 5.9 ×10³ /M in assay [5]; 6.9 ×10³ /M in assay [6]. The Ka in assay [7] worked out at 1.28 ×10⁵ /M; in assay [8] it was 1.2 ×10⁴ /M; in [9], 6.89 ×10⁵ /M; in assay [10], 1.32 ×10⁵ /M; in [14], 1.45 ×10⁵ /M. For the same molecule, in assay [11], the “Topoisomerase 1 relaxation inhibition (qualitative)” value is “Active”. Besides, the “Inhibition (qualitative)” value in assay [12] was “Active”. For the same molecule, the result in assay [13] was Active. The values for the pIC50 in [15], in assay [16] and in assay [17] were 5.39, 5.95 and 6.21, respectively.

Consider `CN(C)CCCn1c(=O)c2ccc3sc4ccccc4c4ccc(c1=O)c2c34`, for which the pIC50 was 6.20 in assay [16] and 6.72 in assay [17].

With `CCCCN1C(=O)c2cccc3c2c(cc2c4ccccc4oc32)C1=O`, the pIC50 in assay [15] was under 4.00; in assay [16], under 4.00; in assay [17], 5.85.

With `COc1ccccc1-c1nc2cc3c4c(cccc4c2o1)C(=O)N(CCN(C)C)C3=O`, the pIC50 is 5.72 in assay [15], 5.89 in assay [16] and 6.05 in [17].

With `Cc1ccc(-c2nc3cc4c5c(cccc5c3o2)C(=O)N(CCN(C)C)C4=O)cc1`, the pIC50 in [15] was 5.17; in assay [16], 4.71; in assay [17], 4.46.

Regarding `CN(C)CCN1C(=O)c2cccc3c2c(cc2nc(-c4ccc([N+](=O)[O-])cc4)oc23)C1=O`, the pIC50 in [15] was under 4.00; in assay [16] it was 4.00; in assay [17] it was 4.75.

Turning to `CN(C)CCCn1c(=O)c2ccc3oc4ccccc4c4ccc(c1=O)c2c34`, the pIC50 in [15] was 4.99; in [16], 5.46; in [17], 4.01.

On to `O=c1c2ccc3oc4ccccc4c4ccc(c(=O)n1CCN1CCNCC1)c2c34`, for which the values for the pIC50 in assay [15], in assay [16] and in [17] were 4.94, 5.34 and 4.54, respectively.

Turning to `COc1cc([C@@H]2c3cc4c(cc3[C@@H](O[C@@H]3O[C@@H]5CO[C@@H](C)O[C@H]5[C@H](O)[C@H]3O)[C@H]3COC(=O)[C@H]23)OCO4)cc(OC)c1O`, the “Topoisomerase 1 relaxation inhibition (qualitative)” value in assay [11] was “Active”. The “Inhibition (qualitative)” value in assay [12] is “Active”.

`CC[C@@]1(O)C(=O)OCc2c1cc1n(c2=O)Cc2cc3ccccc3nc2-1`: the inhibition result in assay [18] was “Active”.

On to `CCCCn1c(=O)c2ccc3oc4ccccc4c4ccc(c1=O)c2c34`, for which the values for the pIC50 in [15], in assay [16] and in [17] were under 4.00, under 4.00 and 5.27, respectively.

For the molecule `CN(C)CCCN1C(=O)c2cccc3c2c(cc2c4ccccc4oc32)C1=O`, the values for the pIC50 in assay [15], in assay [16] and in assay [17] were 5.18, 6.77 and 6.13, respectively.

In the case of `CN(C)CCCN1C(=O)c2cccc3c2c(cc2c4ccccc4sc32)C1=O`, the pIC50 in [16] was 6.49; in [17], 6.60.

On to `CN(C)CCN1C(=O)c2cccc3c2c(cc2nc(-c4ccccc4)oc23)C1=O`, for which the pIC50 in [15] was 5.52; in [16], 5.60; in assay [17], 6.28.

With `CN(C)CCN1C(=O)c2cccc3c2c(cc2nc(-c4ccccc4)sc23)C1=O`, the pIC50 in assay [16] was 6.18; in assay [17] it was 7.07.

As to `CN(C)CCn1c(=O)c2ccc3sc4ccccc4c4ccc(c1=O)c2c34`, the Ka in assay [1] is 4.76 ×10⁵ /M; in assay [2], 1.89 ×10⁵ /M; in assay [3], 2.13 ×10⁵ /M; in assay [4], 4 ×10⁵ /M; in [5], 3 ×10⁴ /M; in assay [6], 1.92 ×10⁵ /M. Besides, the Ka in assay [7] was 3.33 ×10⁶ /M; in assay [8], 9.09 ×10⁵ /M; in [9], 4.76 ×10⁶ /M; in assay [10] it was 4.48 ×10⁵ /M; in assay [14] it was 9.7 ×10⁴ /M. In addition, the Selectivity ratio in assay [19] was 10. Also, the “Topoisomerase 1 relaxation inhibition (qualitative)” value in [11] is “Active”. Besides, the “Inhibition (qualitative)” value in assay [12] was “Active”. Also, the outcome in assay [13] was Active. The pIC50 in [15] was 5.39.

Consider `CN(C)CCN1C(=O)c2cccc3cc(N)cc(c23)C1=O` [AMONAFIDE], for which the “Inhibition (qualitative)” value in [12] was “Active”. Besides, in assay [15], the pIC50 was 5.30.

As to `COc1ccc(-c2nc3cc4c5c(cccc5c3s2)C(=O)N(CCN(C)C)C4=O)cc1`, the pIC50 was 6.37 in [16] and 7.80 in assay [17].

Turning to `CCCCN1C(=O)c2cccc3c2c(cc2c4ccccc4sc32)C1=O`, the results for the pIC50 in assay [16] and in assay [17] were 6.13 and 5.87, respectively.

`O=c1c2ccc3sc4ccccc4c4ccc(c(=O)n1CCN1CCNCC1)c2c34`: the pIC50 is under 4.00 in assay [16] and 4.00 in assay [17].

Take `Cc1ccc(-c2nc3cc4c5c(cccc5c3s2)C(=O)N(CCN(C)C)C4=O)cc1`: the pIC50 in [16] is 6.21; in assay [17] it was 6.38.

`CN(C)CCN1C(=O)c2cccc3c2c(cc2nc(-c4ccc(Cl)cc4)oc23)C1=O`: the results for the pIC50 in assay [15], in assay [16] and in assay [17] were under 4.00, 4.70 and 4.14, respectively.

For the molecule `COc1ccc(-c2nc3cc4c5c(cccc5c3o2)C(=O)N(CCN(C)C)C4=O)cc1`, the pIC50 in assay [15] is 5.47; in assay [16], 5.89; in assay [17], 5.18.

Regarding `O=C1c2cccc3c2c(cc2c4ccccc4sc32)C(=O)N1CCN1CCNCC1`, the pIC50 is 4.14 in assay [16] and 4.93 in assay [17].

With `CN(C)CCN1C(=O)c2cccc3c2c(cc2c4ccccc4oc32)C1=O`, the Ka in assay [9] is 6.36 ×10⁶ /M; in assay [10], 5 ×10⁶ /M; in [14], 2.89 ×10⁵ /M. In assay [11], the “Topoisomerase 1 relaxation inhibition (qualitative)” value was “Active”. Besides, the “Inhibition (qualitative)” value in assay [12] was “Active”. Also, the result in assay [13] was Active. In addition, the figures for the pIC50 in [15], in assay [16] and in assay [17] were 5.30, 6.19 and 6.44, respectively.

For the molecule `CN(C)CCN1C(=O)c2cccc3c2c(cc2c4ccccc4sc32)C1=O`, the Selectivity ratio in assay [19] stood at 10. Moreover, the Ka in assay [9] stood at 7.6 ×10⁷ /M; in assay [10] it was 8 ×10⁶ /M; in [14], 1.1 ×10⁵ /M. Also, in [11], the “Topoisomerase 1 relaxation inhibition (qualitative)” value was “Active”. Also, the “Inhibition (qualitative)” value in assay [12] is “Active”. In addition, the result in [13] was Active. The molecule further showed a pIC50 in assay [15] of 6.05.

For `CCCCn1c(=O)c2ccc3sc4ccccc4c4ccc(c1=O)c2c34`, the pIC50 in assay [16] was 5.92; in assay [17], 6.06.

These data come from ChEMBL document CHEMBL2331412, “Oxo-heterocyclic fused naphthalimides as antitumor agents: synthesis and biological evaluation” (Eur J Med Chem, 2013).
